Source: ChEMBL document CHEMBL1144568, “Synthesis of novel potent hepatitis C virus NS3 protease inhibitors: discovery of 4-hydroxy-cyclopent-2-ene-1,2-dicarboxylic acid as a N-acyl-L-hydroxyproline bioisostere” (Bioorg Med Chem, 2007)

Test: Inhibition of full length HCV NS3/4A protease
Set-up: species or system Hepacivirus hominis
How it was run: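 30 min room-temperature preincubation with inhibitor, then FRET substrate RET S1 at 2 µM final. Activity followed continuously 20 min (ex 355/em 500 nm); IC50 by non-linear fit, Ki derived from IC50.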

Ki | SMILES
0.0013 µM | C=C[C@@H]1C[C@]1(NC(=O)[C@@H]1C[C@@H](Oc2cc(-c3ccccc3)nc3cc(OC)ccc23)C=C1C(=O)N[C@H](C(=O)N[C@H](C(=O)NC)C1CCCCC1)C(C)(C)C)C(=O)O
> 2 µM | C=C[C@@H]1C[C@]1(NC(=O)C1CC(Oc2cc(-c3ccccc3)nc3cc(OC)ccc23)C=C1C(=O)N[C@H](C(=O)N[C@H](C(=O)OC)C1CCCCC1)C(C)(C)C)C(=O)OC(C)(C)C (some centres undefined)
> 5 µM | C=C[C@@H]1C[C@]1(NC(=O)C1CC(Oc2cc(-c3ccccc3)nc3cc(OC)ccc23)C=C1C(=O)N[C@H](C(=O)N(C)[C@H](C(=O)NC)C1CCCCC1)C(C)(C)C)C(=O)O (some centres undefined)
0.016 µM | C=C[C@@H]1C[C@]1(NC(=O)[C@@H]1C[C@@H](Oc2cc(-c3ccccc3)nc3cc(OC)ccc23)C[C@H]1C(=O)N[C@H](C(=O)N[C@H](C(=O)NC)C1CCCCC1)C(C)(C)C)C(=O)O
0.108 µM | C=C[C@@H]1C[C@]1(NC(=O)[C@H]1C[C@H](Oc2cc(-c3ccccc3)nc3cc(OC)ccc23)C=C1C(=O)N[C@H](C(=O)N[C@H](C(=O)OC)C1CCCCC1)C(C)(C)C)C(=O)O
0.0011 µM | C=C[C@@H]1C[C@]1(NC(=O)[C@@H]1C[C@@H](Oc2cc(-c3ccccc3)nc3cc(OC)ccc23)C=C1C(=O)N[C@H](C(=O)N[C@H](C(=O)OC)C1CCCCC1)C(C)(C)C)C(=O)O
> 2 µM | C=C[C@@H]1C[C@]1(NC(=O)C1CC(Oc2cc(-c3ccccc3)nc3cc(OC)ccc23)C=C1C(=O)N[C@H](C(=O)N[C@H](C(=O)NC)C1CCCCC1)C(C)(C)C)C(=O)OC(C)(C)C (some centres undefined)
0.023 µM | C=C[C@@H]1C[C@]1(NC(=O)[C@H]1C[C@H](Oc2cc(-c3ccccc3)nc3cc(OC)ccc23)C=C1C(=O)N[C@H](C(=O)N[C@H](C(=O)NC)C1CCCCC1)C(C)(C)C)C(=O)O
0.024 µM | C=C[C@@H]1C[C@]1(NC(=O)C1CC(Oc2cc(-c3ccccc3)nc3cc(OC)ccc23)C=C1C(=O)N[C@H](C(=O)N[C@H](C(=O)OC)C1CCCCC1)C(C)C)C(=O)O (some centres undefined)

Further lines, the molecule ahead of its results:

SMILES | Ki
CCC[C@H](NC(=O)[C@H]1C[C@H](Oc2cc(-c3ccccc3)nc3cc(OC)ccc23)C=C1C(=O)N[C@H](C(=O)N[C@H](C(=O)OC)C1CCCCC1)C(C)(C)C)C(=O)O | > 2 µM
CC[C@H](NC(=O)[C@@H]1C[C@@H](Oc2cc(-c3ccccc3)nc3cc(OC)ccc23)C=C1C(=O)N[C@@H](C(=O)N[C@@H](C(=O)OC)C1CCCCC1)C(C)C)C(=O)O | > 2 µM
CCC[C@H](NC(=O)[C@@H]1C[C@@H](Oc2cc(-c3ccccc3)nc3cc(OC)ccc23)C=C1C(=O)N[C@H](C(=O)N[C@H](C(=O)OC)C1CCCCC1)C(C)(C)C)C(=O)O | 0.03 µM
CC[C@H](NC(=O)C1CC(Oc2cc(-c3ccccc3)nc3cc(OC)ccc23)C=C1C(=O)N[C@H](C(=O)N[C@H](C(=O)OC)C1CCCCC1)C(C)C)C(=O)O (some centres undefined) | 0.523 µM
CC[C@H](NC(=O)C1CC(Oc2cc(-c3ccccc3)nc3cc(OC)ccc23)C=C1C(=O)N[C@H](C(=O)N[C@H](C(=O)OC)C1CCCCC1)C(C)(C)C)C(=O)O (some centres undefined) | 0.503 µM
CCC[C@H](NC(=O)[C@H]1C[C@H](Oc2cc(-c3ccccc3)nc3cc(OC)ccc23)C=C1C(=O)N[C@H](C(=O)N[C@H](C(=O)OC)C1CCCCC1)C(C)C)C(=O)O | 2.56 µM
CC[C@H](NC(=O)C1CC(Oc2cc(-c3ccccc3)nc3cc(OC)ccc23)C=C1C(=O)N[C@H](C(=O)N[C@H](C(=O)NC)C1CCCCC1)C(C)(C)C)C(=O)O (some centres undefined) | 0.28 µM
CCC[C@H](NC(=O)[C@@H]1C[C@@H](Oc2cc(-c3ccccc3)nc3cc(OC)ccc23)C=C1C(=O)N[C@H](C(=O)N[C@H](C(=O)OC)C1CCCCC1)C(C)C)C(=O)O | 0.102 µM
CCC[C@H](NC(=O)C1CC(Oc2cc(-c3ccccc3)nc3cc(OC)ccc23)C=C1C(=O)N[C@H](C(=O)N[C@H](C(=O)NC)C1CCCCC1)C(C)(C)C)C(=O)O (some centres undefined) | 0.067 µM
CC[C@H](NC(=O)C1CC(Oc2cc(-c3ccccc3)nc3cc(OC)ccc23)C=C1C(=O)N[C@H](C(=O)OC)C(C)C)C(=O)O (some centres undefined) | > 2 µM
